This is a sample that favours compounds with a hit; in the whole collection about 0.85% have one here.
zfTRPN1 agonist – activates the zebrafish TRPN1 channel | HEK293 zebrafish TRPN1-YFP, Fluo-8 calcium fluorescence; 100% = response to 87 µM carbachol | activation, % at 3 µM | 220,000 compounds, 0.18% hits;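 active means activation above its plate's cutoff, the mean activation of test wells on that plate plus 3 SD, cut at about 19% in these data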
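Control set: carbachol 87 µM as high control, DMSO as low control; system: HEK293 stable line with zebrafish TRPN1-YFP; read-out: % activation versus carbachol response; detection: intracellular calcium fluorescence with Fluo-8; doses: single test compound dose, 3 µM nominal, 0.3% DMSO; schedule: dye 1 h 37 °C plus 30 min RT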
V1aR counter – activates human V1a receptor in oxytocin agonist counter-screen | P37288 | CHO-V1R cells, Fluo-8 calcium fluorescence, agonist mode; 0% DMSO, 100% 3 nM vasopressin | activation, % at 3 µM | 320,000 compounds, 0.25% hits | AID 2797;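 active means activation above the mean activation of all tested compounds plus 3 SD, per screening run, cut at about 20% in these data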;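 further: signal is peak over basal fluorescence ratio across a 100 second FLIPR read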
OXTR potentiator – human OXTR potentiation; CHO-OTR cells, Fluo-8 calcium fluorescence, potentiator mode; 0% = oxytocin EC15, 100% = EC100; P30559; 320,000 compounds, 0.061% hits; AID 2445; activation, % at 3 µM;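 active means activation above that plate's cutoff, the mean activation of tested compounds plus 3 SD, cut at about 6.6% in these data, passing the limit was not always enough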
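System: human OTR in CHO cells; Also added: sub-maximal oxytocin, roughly EC15; Timing: compound 6 min at room temperature before oxytocin, 100 s read; Technique: Fluo-8 intracellular calcium fluorescence, ex 470-495, em 515-575 nm; Controls: oxytocin EC15 low and EC100 high; Replication: singlicate.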
TRPML3 ag – agonists of human TRPML3 channel | Q8TDD5 | HEK293 TRPML3-YFP, Fluo-8 calcium fluorescence; 100% = the carbachol control signal | activation, % at 3 µM | 220,000 compounds, 0.29% hits;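 active means activation above its plate's cutoff, the mean activation of the plate's test wells plus 3 SD, cut at about 12% in these data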
Target sequence (Q8TDD5 whole entry, looked up): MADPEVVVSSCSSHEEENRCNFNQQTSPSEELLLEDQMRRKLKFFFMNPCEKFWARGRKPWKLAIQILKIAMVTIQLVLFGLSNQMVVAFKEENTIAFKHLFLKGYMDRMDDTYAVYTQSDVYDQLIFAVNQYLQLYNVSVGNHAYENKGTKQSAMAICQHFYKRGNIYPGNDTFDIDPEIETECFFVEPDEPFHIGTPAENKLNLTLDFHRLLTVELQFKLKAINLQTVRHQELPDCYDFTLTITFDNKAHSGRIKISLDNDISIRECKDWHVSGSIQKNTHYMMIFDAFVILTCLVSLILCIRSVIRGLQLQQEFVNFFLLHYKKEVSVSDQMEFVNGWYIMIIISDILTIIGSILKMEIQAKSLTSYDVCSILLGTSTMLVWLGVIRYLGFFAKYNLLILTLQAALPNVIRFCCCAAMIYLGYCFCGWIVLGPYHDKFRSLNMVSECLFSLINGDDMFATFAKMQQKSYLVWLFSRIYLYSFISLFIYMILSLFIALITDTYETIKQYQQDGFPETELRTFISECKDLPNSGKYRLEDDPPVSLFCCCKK
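Test system: TRPML3-YFP stable HEK293 cells. Doses: single point at 3 µM. Incubation: dye loading 1 h 37 °C then 30 min ambient, 125 s read. Signal: Fluo-8 calcium dye fluorescence, ex 470-495, em 515-575 nm. Measure: percent activation from peak-to-basal fluorescence ratio, scaled between DMSO and carbachol.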
OXTR ag – activates the human oxytocin receptor; P30559; CHO-OTR cells, Fluo-8 calcium fluorescence; normalized: DMSO 0%, oxytocin 100%; activation, % at 3 µM; 320,000 compounds, 0.32% hits; AID 2435;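 active means activation above the mean of all tested compounds plus 3 SD, cutoff set per screening run, cut at about 20% in these data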;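 further: peak over basal fluorescence ratio from a 100 s FLIPR kinetic read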
CRFR2-BP ag – agonists of human CRF-binding protein/CRF-R2 receptor complex | HEK293 CRF-R2/CRF-BP, calcium dye fluorescence (FLIPR); percent of saturating CRF peptide response | activation, % at 13.2 µM | 350,000 compounds, 0.46% hits | AID 588473;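 active means activation of at least 50%, plus an integration ratio under a set limit after plate pattern correction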
TRPN1 counter – counter-screen for TRPML3 agonists: agonists of zebrafish TRPN1 channel. shares compounds with TRPML3 ag. HEK293 zebrafish TRPN1-YFP, Fluo-8 calcium fluorescence; scaled: carbachol wells 100%, DMSO wells 0%. activation, % at 3 µM. 310 compounds, 10% hits. AID 1525;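 active means mean activation over replicates above a set limit taken from the earlier TRPN1 channel primary screen, cut at about 19% in these data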
TRPML3 confirm – confirmation of human TRPML3 channel agonists. shares compounds with TRPML3 ag. HEK293 TRPML3-YFP, Fluo-8 calcium fluorescence; 100% set by carbachol, 0% by DMSO. activation, % at 3 µM. 310 compounds, 80% hits;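 active means activation above a set limit derived from the earlier primary screen, cut at about 12% in these data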
OXTR ag confirm – confirmation of human oxytocin receptor agonists; shares compounds with OXTR ag; CHO-OTR cells, Fluo-8 calcium fluorescence, agonist; activation, % at 3 µM; 390 compounds, 20% hits; AID 434963;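 active means mean activation above about 20% derived from the earlier single-dose screen, limit read from the data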;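 further: peak over minimum fluorescence ratio per well during a 100 second FLIPR read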
V1R ag counter 3x – counter-screen for oxytocin receptor agonists: V1a receptor agonists. shares compounds with OXTR ag. activation, % at 3 µM. 390 compounds, 10% hits. CHO-V1R cells, Fluo-8 calcium fluorescence, agonist;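 active means mean activation over triplicate exceeds the hit threshold set in the earlier primary screen, cut at about 20% in these data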;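 further: peak over basal fluorescence ratio within a 100 second read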
A number is an active result; ! = a repeat was not active.

Results for CN[C@H]1CC[C@@H](c2ccc(Cl)c(Cl)c2)c2ccccc21 ?
zfTRPN1 agonist: inactive; V1aR counter: inactive; OXTR potentiator: inactive; TRPML3 ag: inactive; OXTR ag: 21!; CRFR2-BP ag: inactive; OXTR ag confirm: inactive; V1R ag counter 3x: inactive

What do the screens show for `CC(=O)c1sc(NC(=O)C2(F)C(F)(F)C(F)(F)C(F)(F)C(F)(F)C2(F)F)nc1C`?
zfTRPN1 agonist: inactive; V1aR counter: inactive; OXTR potentiator: inactive; TRPML3 ag: 22; OXTR ag: 21; CRFR2-BP ag: inactive; TRPN1 counter: 31; TRPML3 confirm: 16; OXTR ag confirm: inactive; V1R ag counter 3x: inactive

Results for CC(=O)Nc1ccc(NS(=O)(=O)c2ccccc2)cc1 ?
zfTRPN1 agonist: inactive; V1aR counter: inactive; OXTR potentiator: inactive; TRPML3 ag: inactive; OXTR ag: inactive; CRFR2-BP ag: inactive

How did O=C(N1CCCCC1)N1CCN(S(=O)(=O)c2ccc(Cl)cc2)CC1 do in these assays?
zfTRPN1 agonist: inactive; V1aR counter: inactive; OXTR potentiator: inactive; TRPML3 ag: inactive; OXTR ag: 27; CRFR2-BP ag: inactive; OXTR ag confirm: inactive; V1R ag counter 3x: inactive

Results for C(=C\c1ccco1)/C1=NN(c2ccccc2)C(c2ccco2)C1 (configuration not stated) ?
zfTRPN1 agonist: inactive; V1aR counter: inactive; OXTR potentiator: inactive; TRPML3 ag: inactive; OXTR ag: inactive; CRFR2-BP ag: inactive

What do the screens show for `COc1cc(C(=O)NCc2cccnc2)ccc1OCC(=O)Nc1cccc(C(F)(F)F)c1`?
V1aR counter: inactive; OXTR potentiator: inactive; OXTR ag: 23; CRFR2-BP ag: inactive; OXTR ag confirm: inactive; V1R ag counter 3x: inactive

What do the screens show for `CCCCCCCCCCCCCCCC[N+](C)(C)CC`?
V1aR counter: inactive; OXTR potentiator: inactive; OXTR ag: 21; CRFR2-BP ag: inactive; OXTR ag confirm: 21; V1R ag counter 3x: inactive

What do the screens show for `COc1ccc(CNc2ncnc3c2[nH]c2cc(OC)c(OC)cc23)cc1`?
zfTRPN1 agonist: inactive; V1aR counter: inactive; OXTR potentiator: inactive; TRPML3 ag: inactive; OXTR ag: inactive; CRFR2-BP ag: inactive

Results for COc1ccc(C2CC(c3ccccc3)=NN2C(=O)CSc2nnnn2-c2cccc(C)c2)cc1 (configuration not stated) ?
V1aR counter: inactive; OXTR potentiator: inactive; OXTR ag: inactive; CRFR2-BP ag: inactive

How did CCN1N=C(C)C=C(c2ccccc2)n2c1nc1ccccc12 do in these assays?
zfTRPN1 agonist: inactive; V1aR counter: inactive; OXTR potentiator: inactive; TRPML3 ag: inactive; OXTR ag: inactive; CRFR2-BP ag: inactive

How did Brc1ccc(CN2CCN(Cc3c[nH]c4ccccc34)CC2)cc1 do in these assays?
V1aR counter: inactive; OXTR potentiator: inactive; OXTR ag: 20; CRFR2-BP ag: inactive; OXTR ag confirm: inactive; V1R ag counter 3x: inactive

How did COc1ccc(CN(C)c2ccc(S(=O)(=O)N3CCN(C)CC3)cc2[N+](=O)[O-])cc1OC do in these assays?
V1aR counter: inactive; OXTR potentiator: inactive; OXTR ag: 26; CRFR2-BP ag: inactive; OXTR ag confirm: inactive; V1R ag counter 3x: inactive

How did c1ccc2c(c1)OCCOCCOCCOCCOCCOc1ccccc1OCCOCCOCCO2 do in these assays?
zfTRPN1 agonist: inactive; V1aR counter: inactive; OXTR potentiator: inactive; TRPML3 ag: 12; OXTR ag: 21; CRFR2-BP ag: 60; TRPN1 counter: 25; TRPML3 confirm: inactive; OXTR ag confirm: inactive; V1R ag counter 3x: inactive

What do the screens show for `Cc1ccc(O)c(C(=O)c2cc(C#N)c(=O)n(Cc3ccccc3)c2)c1`?
zfTRPN1 agonist: inactive; V1aR counter: inactive; OXTR potentiator: inactive; TRPML3 ag: inactive; OXTR ag: inactive; CRFR2-BP ag: inactive

Results for CCCNC(=O)c1ccc(N2CCC3(CC2)CC(c2ccccc2)=NO3)c(NC(=O)Cc2ccc(F)cc2)c1 ?
V1aR counter: inactive; OXTR potentiator: inactive; OXTR ag: inactive; CRFR2-BP ag: inactive

How did O=C(NNC(=S)NC(=O)c1ccccc1[N+](=O)[O-])c1ccccc1O do in these assays?
zfTRPN1 agonist: inactive; V1aR counter: inactive; OXTR potentiator: inactive; TRPML3 ag: inactive; OXTR ag: inactive; CRFR2-BP ag: inactive

Results for Cc1cc(C(c2ccc(O)cc2)c2cc(C)c(O)cc2C)c(C)cc1O ?
V1aR counter: inactive; OXTR potentiator: inactive; OXTR ag: 41; CRFR2-BP ag: 69; OXTR ag confirm: 40; V1R ag counter 3x: 26

How did O=C1CCC(=O)c2ccc3c4c(ccc1c24)CC3 do in these assays?
CRFR2-BP ag: inactive

Results for COC(=O)CCCC(=O)N1CCC(CO)(CCc2ccccc2)CC1 ?
V1aR counter: inactive; OXTR potentiator: inactive; OXTR ag: inactive; CRFR2-BP ag: inactive

How did O=C(Cc1ccc(NC(=O)C2CCN(C(=O)C3CCCCC3)CC2)cc1)Nc1cccc(C(=O)N2CCCCC2)c1 do in these assays?
CRFR2-BP ag: inactive

Results for O=C(CCN1CCN(Cc2ccccc2)CC1)Nc1ccc(OCc2ccccc2)cc1 ?
zfTRPN1 agonist: inactive; V1aR counter: inactive; OXTR potentiator: inactive; TRPML3 ag: inactive; OXTR ag: 22; CRFR2-BP ag: inactive; OXTR ag confirm: inactive; V1R ag counter 3x: inactive

What do the screens show for `Cc1cc2c(cc1S(=O)(=O)CCC(=O)N(C)C1CCCCC1)OCC(=O)N2`?
V1aR counter: inactive; OXTR potentiator: inactive; OXTR ag: inactive; CRFR2-BP ag: inactive

What do the screens show for `Cc1c(Cl)cccc1NC(=S)NNc1ncc(C(F)(F)F)cc1Cl`?
zfTRPN1 agonist: inactive; V1aR counter: inactive; OXTR potentiator: inactive; TRPML3 ag: inactive; OXTR ag: 29; CRFR2-BP ag: inactive; OXTR ag confirm: inactive; V1R ag counter 3x: inactive

Compound activity from PubChem.
